In ChEMBL document CHEMBL4052826, “Design and Synthesis of Novel Reactive Oxygen Species Inducers for the Treatment of Pancreatic Ductal Adenocarcinoma” (J Med Chem, 2018):
The source made the active and inactive calls. No cut-off for these calls is given here.

Tests used:
MIA PaCa-2 [1] = assay: Cytotoxicity against human MIAPaCa2 cells assessed as decrease in cell proliferation after 72 hrs by MTT assay; type: functional, cell-based; settings: MIA PaCa-2, 72 h
In short: (§1)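 MTT assay. Cells (3000–8000/well) attached overnight in RPMI1640 with 10% FBS; the GR line was kept with 200 nM gemcitabine. Serial dilutions (30 nM–10 μM for most lines) were applied for 72 h. MTT was added at a final 300 μg/mL for 3 h at 37°C, formazan was dissolved in DMSO and A570 read. Inhibition = (1 − OD treated/OD control) × 100. IC50 given as mean ± SD, three independent experiments.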

MIA PaCa-2 [2] = assay: Cytotoxicity against gemcitabine-resistant human MIAPaCa2 cells assessed as decrease in cell proliferation after 72 hrs by MTT assay; type: functional, cell-based; settings: MIA PaCa-2, 72 h; in short: as §1
[3] = Cytotoxicity against HPDEC assessed as decrease in cell proliferation after 72 hrs by MTT assay; type: cell-based; settings: Homo sapiens; in short: as §1
MIA PaCa-2 [4] = assay: Antitumor activity against human MIAPaCa2 cells xenografted in NOD/SCID mouse assessed as tumor volume at 15 mg/kg administered once a week for 48 days (reference value: 1503 +/- 189 mm'3); type: functional
In short: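 MIA PaCa-2 cells (2.0 × 10^6 in RPMI1640) were injected subcutaneously into the dorsal flank of 6-week NOD/SCID mice. Mice were randomized at 75 mm3 mean tumor size (vehicle n=4, treated n=3) and dosed at 15 mg/kg once weekly for 48 days. Tumors were measured by caliper twice weekly, with V = d2 × D/2. Values are mean ± SEM, and p values are from an unpaired t test.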

MIA PaCa-2 [5] = assay: Antitumor activity against human MIAPaCa2 cells xenografted in NOD/SCID mouse at 15 mg/kg administered twice a week for 15 days; type: functional, organism-based
In short: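 MIA PaCa-2 subcutaneous xenografts in NOD/SCID mice, randomized at 75 mm3. Test agent was given at 5 mg/kg five times a week. Gemcitabine was given at 15 mg/kg either once weekly for 48 days or twice weekly for 15 days. Groups were n=3–4. Tumor volume was measured by caliper, given as mean ± SEM, and compared by unpaired t test.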

Mus musculus [6] = assay: Toxicity in NOD/SCID mouse xenografted with human MIAPaCa2 cells assessed as body weight loss at 15 mg/kg administered once a week for 48 days; type: organism-based; settings: in vivo, 1152 h
In short: (§2)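 MIA PaCa-2 xenografted NOD/SCID mice randomized at 75 mm3 into vehicle (n=4), once-weekly (n=3) or twice-weekly (n=4) groups; 15 mg/kg given once a week for 48 days or twice a week for 15 days. Body weight followed; mean ± SEM.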

Mus musculus [7] = assay: Toxicity in NOD/SCID mouse xenografted with human MIAPaCa2 cells assessed as body weight loss at 15 mg/kg administered twice a week for 15 days; type: organism-based; settings: in vivo, 360 h; in short: as §2
MIA PaCa-2 [8] = assay: Induction of reactive oxygen species generation in human MIAPaCa2 cells at 1.1 to 10 uM after 24 hrs in presence of NAC by H2DCFDA reactivity assay; type: functional, cell-based
In short: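 H2DCFDA assay. Trypsinized MIA PaCa-2 cells in suspension were loaded with 20 μM H2DCFDA for 30 min at 37°C, washed and plated at 20,000/well. After 30 min they were treated with compound at 10, 3.3 or 1.1 μM. Fluorescence was read at 493/523 nm over time. DMSO basal and unstained controls were included. NAC pretreatment, where used, was 5 mM for 30 min. Duplicates, three independent experiments.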

MIA PaCa-2 [9] = assay: Cytotoxicity against human MIAPaCa2 cells assessed as decrease in cell proliferation after 72 hrs in presence of NAC by MTT assay; type: functional, cell-based
In short: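 MIA PaCa-2 cells were treated for 72 h with compound in the presence of 5 mM NAC. Viability was read by MTT (final 300 μg/mL, 3 h, A570). Mean ± SD of three independent experiments.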

[10] = Induction of compound aggregation
[11] = Induction of compound colloidal behavior
MIA PaCa-2 [12] = assay: Induction of reactive oxygen species generation in human MIAPaCa2 cells assessed as upregulation of NQO1 gene expression after 4 hrs by Bru-seq analysis; type: functional, cell-based
MIA PaCa-2 [13] = assay: Induction of reactive oxygen species generation in human MIAPaCa2 cells assessed as upregulation of HMOX1 gene expression after 4 hrs by Bru-seq analysis; type: functional, cell-based
MIA PaCa-2 [14] = assay: Induction of unfolded protein response in human MIAPaCa2 cells assessed as upregulation of DDIT3 gene expression after 4 hrs by Bru-seq analysis; type: functional, cell-based
MIA PaCa-2 [15] = assay: Induction of unfolded protein response in human MIAPaCa2 cells assessed as upregulation of HSPA5 gene expression after 4 hrs by Bru-seq analysis; type: functional, cell-based
In short: (§3)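 Nascent RNA sequencing (Bru-seq): 4×10^6 MIA PaCa-2 cells seeded in 10 cm dishes, treated next day for 4 h with drug or DMSO. Bromouridine (2 mM final) added for the last 30 min. Total RNA taken in TRIZOL; labeled RNA immunocaptured, converted to cDNA libraries and deep sequenced. Signal compared with DMSO-treated cells.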

MIA PaCa-2 [16] = assay: Induction of unfolded protein response in human MIAPaCa2 cells assessed as upregulation of CHOP expression at 5 uM by Western blot analysis; type: functional, cell-based; settings: TDE = time-dependent effect
In short: (§4)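 Immunoblotting. Cells (4×10^5) in 60 mm dishes were treated, lysed 30 min at 4°C and quantified by BCA. 40 μg protein was run on SDS-PAGE and transferred to PVDF. Primary antibodies (1:1000) incubated overnight at 4°C, then Dylight 800 secondary, with fluorescent scanning. Bands were normalized to GAPDH or actin loading controls. Mean ± SD, three independent experiments, Student's t-test.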

MIA PaCa-2 [17] = assay: Induction of unfolded protein response in human MIAPaCa2 cells assessed as upregulation of GRP78 expression at 5 uM by Western blot analysis; type: functional, cell-based; settings: TDE = time-dependent effect
In short: (§5)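 Cells (4×10^5) seeded in 60 mm dishes, cultured in RPMI1640 with 10% FBS, 5% CO2, 37°C, then compound-treated. Lysed 30 min at 4°C, BCA-quantified, 40 μg protein resolved by SDS-PAGE, transferred to PVDF, probed overnight at 4°C with primary antibodies (1:1000; GAPDH or actin loading control), then Dylight 800 secondary; fluorescence scanned. Bands normalized to loading control; mean ± SD, three independent experiments.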

PANC-1 [18] = assay: Induction of unfolded protein response in human PANC1 cells assessed as upregulation of GRP78 expression at 5 uM by Western blot analysis; type: functional, cell-based; settings: TDE = time-dependent effect; in short: as §5
BXPC-3 [19] = assay: Induction of unfolded protein response in human BxPC3 cells assessed as upregulation of GRP78 expression at 5 uM by Western blot analysis; type: functional, cell-based; settings: TDE = time-dependent effect; in short: as §4
PANC-1 [20] = assay: Induction of unfolded protein response in human PANC1 cells assessed as upregulation of CHOP expression at 5 uM by Western blot analysis; type: functional, cell-based; settings: TDE = time-dependent effect; in short: as §5
BXPC-3 [21] = assay: Induction of unfolded protein response in human BxPC3 cells assessed as upregulation of CHOP expression at 5 uM by Western blot analysis; type: functional, cell-based; settings: TDE = time-dependent effect; in short: as §4
MIA PaCa-2 [22] = assay: Induction of reactive oxygen species generation in human MIAPaCa2 cells assessed as upregulation of HO-1 expression at 5 uM after 4 to 24 hrs by Western blot analysis; type: functional, cell-based; in short: as §4
BXPC-3 [23] = assay: Induction of reactive oxygen species generation in human BxPC3 cells assessed as upregulation of HO-1 expression at 5 uM after 4 to 24 hrs by Western blot analysis; type: functional, cell-based; in short: as §4
PANC-1 [24] = assay: Induction of reactive oxygen species generation in human PANC1 cells assessed as upregulation of HO-1 expression at 5 uM after 4 to 24 hrs by Western blot analysis; type: functional, cell-based; in short: as §4
MIA PaCa-2 [25] = assay: Induction of reactive oxygen species generation in human MIAPaCa2 cells assessed as upregulation of NQO1 expression at 5 uM after 4 to 24 hrs by Western blot analysis; type: functional, cell-based; in short: as §4
BXPC-3 [26] = assay: Induction of reactive oxygen species generation in human BxPC3 cells assessed as upregulation of NQO1 expression at 5 uM after 4 to 24 hrs by Western blot analysis; type: functional, cell-based; in short: as §4
MIA PaCa-2 [27] = assay: Induction of apoptosis signaling in human MIAPaCa2 cells at 3 times IC50 after 4 hrs by IPA analysis; type: functional, cell-based
MIA PaCa-2 [28] = assay: Downregulation of Sp1 gene expression in human MIAPaCa2 cells at IC50 to 3 times IC50 after 4 hrs by Bru-seq analysis; type: functional, cell-based
MIA PaCa-2 [29] = assay: Downregulation of Sp3 gene expression in human MIAPaCa2 cells at IC50 to 3 times IC50 after 4 hrs by Bru-seq analysis; type: functional, cell-based
MIA PaCa-2 [30] = assay: Downregulation of Sp4 gene expression in human MIAPaCa2 cells at IC50 to 3 times IC50 after 4 hrs by Bru-seq analysis; type: functional, cell-based
MIA PaCa-2 [31] = assay: Inhibition of mtDNA transcription from HSP2 promoter in human MIAPaCa2 cells at 3 times IC50 after 4 hrs by Bru-seq analysis; type: functional, cell-based; in short: as §3
MIA PaCa-2 [32] = assay: Downregulation of COX-3 expression in human MIAPaCa2 cells at 5 uM after 4 to 24 hrs by Western blot method; type: functional, cell-based; in short: as §4
MIA PaCa-2 [33] = assay: Inhibition of mtDNA transcription from LSP promoter in human MIAPaCa2 cells at 3 times IC50 after 4 hrs by Bru-seq analysis; type: functional, cell-based; in short: as §3
MIA PaCa-2 [34] = assay: Inhibition of mtDNA transcription from HSP1 promoter in human MIAPaCa2 cells at 3 times IC50 after 4 hrs by Bru-seq analysis; type: functional, cell-based; in short: as §3
PANC-1 [35] = assay: Cytotoxicity against human PANC1 cells assessed as decrease in cell proliferation after 72 hrs by MTT assay; type: functional, cell-based; settings: PANC-1, 72 h; in short: as §1
BXPC-3 [36] = assay: Cytotoxicity against human BxPC3 cells assessed as decrease in cell proliferation after 72 hrs by MTT assay; type: functional, cell-based; settings: BXPC-3, 72 h; in short: as §1

## Nc1ccn([C@@H]2O[C@H](CO)[C@@H](O)C2(F)F)c(=O)n1 [GEMCITABINE]
MIA PaCa-2 [1]
  IC50: 110 nM
MIA PaCa-2 [2]
  IC50: 3300 nM
[3]
  IC50: 140 nM
MIA PaCa-2 [4]
  Activity: 387 mm3
MIA PaCa-2 [5]
  Activity: Active
Mus musculus [6]
  Activity: Non-Toxic
Mus musculus [7]
  Activity: Non-Toxic

## CC(=O)c1cccc(NC2=CC(=O)c3ncncc3C2=O)c1
MIA PaCa-2 [1]
  IC50: 2300 nM
MIA PaCa-2 [2]
  IC50: 3600 nM
[3]
  IC50: 4500 nM
MIA PaCa-2 [8]
  Activity: inactive
MIA PaCa-2 [9]
  Activity: inactive
[10]
  Activity: Active
[11]
  Activity: Active
MIA PaCa-2 [12]
  Activity: Dose-dependent effect
MIA PaCa-2 [13]
  Activity: Dose-dependent effect
MIA PaCa-2 [14]
  Activity: Dose-dependent effect
MIA PaCa-2 [15]
  Activity: Dose-dependent effect
MIA PaCa-2 [16]
  Activity: Tde
MIA PaCa-2 [17]
  Activity: Tde
PANC-1 [18]
  Activity: Tde
BXPC-3 [19]
  Activity: Tde
PANC-1 [20]
  Activity: Tde
BXPC-3 [21]
  Activity: Tde
MIA PaCa-2 [22]
  Activity: Active
BXPC-3 [23]
  Activity: Active
PANC-1 [24]
  Activity: inactive
MIA PaCa-2 [25]
  Activity: inactive
BXPC-3 [26]
  Activity: inactive
MIA PaCa-2 [27]
  Activity: Active
MIA PaCa-2 [28]
  Activity: inactive
MIA PaCa-2 [29]
  Activity: inactive
MIA PaCa-2 [30]
  Activity: inactive
MIA PaCa-2 [31]
  inhibition: Active
MIA PaCa-2 [32]
  Activity: Active
MIA PaCa-2 [33]
  inhibition: Active
MIA PaCa-2 [34]
  inhibition: inactive
PANC-1 [35]
  IC50: 900 nM
BXPC-3 [36]
  IC50: 5200 nM
